Assay results: ChEMBL document CHEMBL1122637, “Synthesis and antiallergy activity of 10-oxo-10H-pyrido[1,2-a]thieno[3,2-d]pyrimidines and 10-oxo-10H-pyrido[1,2-a]thieno[3,4-d]pyrimidines” (1984)
The source made the active and inactive calls. No cut-off for these calls is given here.

Experiments:
Rattus norvegicus [1] = assay: Antiallergic activity in the rat passive cutaneous anaphylaxis (PCA) model after intraperitoneal administration at a dose 5 mg/kg; assay type: functional; details: ip
Method in brief: (§1)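 Rats passively sensitized by intradermal injection of antiserum dilutions at several back sites, 48 h before iv challenge with 1 mg ovalbumin in 1 mL saline with 0.25% Evans blue. Drug given ip as a suspension in 1% gum tragacanth/saline 10-15 min before challenge. Wheal diameter read 30 min later. Five rats per group. % inhibition taken against control minus extrapolated base value at the highest antiserum concentration. Student's t test.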

Rattus norvegicus [2] = assay: Compound was tested for antiallergic activity in the rat passive cutaneous anaphylaxis (PCA) model after intraperitoneal administration at a dose 10 mg/kg; assay type: functional; details: ip; method in brief: as §1
Rattus norvegicus [3] = assay: Compound was tested for antiallergic activity in the rat passive cutaneous anaphylaxis (PCA) model after intraperitoneal administration at a dose 5 mg/kg; I denotes Inactive at 30 mg/kg; assay type: functional, organism-based; details: in the assay text read “Inactive at 5 mg/kg” for “Inactive at 30 mg/kg”; method in brief: as §1

| SMILES | inhibition in vivo at 5 mg/kg (Rattus norvegicus [1]) [%] | also measured |
| --- | --- | --- |
| Cc1sc(C)c2c(=O)n3cc(C(=O)O)ccc3nc12 | 70 |  |
| Cc1sc(C)c2c(=O)n3cc(-c4nnn[nH]4)ccc3nc12 | 47 |  |
| O=C(Nc1nn[nH]n1)c1ccc2nc3c(c(=O)n2c1)CSC3 | 33 |  |
| O=c1c2cscc2nc2ccc(-c3nnn[nH]3)cn12 | 100 |  |
| Cc1cc2c(=O)n3cc(C(=O)Nc4nn[nH]n4)ccc3nc2s1 | 25 |  |
| O=C(O)c1cc(=O)c2c(OCC(O)COc3cccc4oc(C(=O)O)cc(=O)c34)cccc2o1 [CROMOLYN SODIUM] |  | inhibition in vivo at 10 mg/kg (Rattus norvegicus [2]): 89% |
| Cc1cc2nc3ccc(C(=O)Nc4nn[nH]n4)cn3c(=O)c2s1 | 21 |  |
| O=C(O)c1ccc2nc3c(c(=O)n2c1)SCC3 | 46 |  |
| Cc1cc2nc3ccc(-c4nnn[nH]4)cn3c(=O)c2s1 | 51 |  |
| O=C(O)c1ccc2nc3c(c(=O)n2c1)CSC3 |  | inhibition (Rattus norvegicus [3]): inactive |
| O=c1c2c(nc3ccc(-c4nnn[nH]4)cn13)CSC2 | 100 |  |
| Cc1cc2c(=O)n3cc(C(=O)O)ccc3nc2s1 | 100 |  |
| O=c1c2c(nc3ccc(-c4nnn[nH]4)cn13)CCS2 |  | inhibition (Rattus norvegicus [3]): inactive |
| Cc1sc(C)c2c(=O)n3cc(C(=O)Nc4nn[nH]n4)ccc3nc12 | 50 |  |
| O=C(Nc1nn[nH]n1)c1ccc2nc3cscc3c(=O)n2c1 | 49 |  |
| O=c1c2sccc2nc2ccc(-c3nnn[nH]3)cn12 | 70 |  |
| Cc1cc2c(=O)n3cc(-c4nnn[nH]4)ccc3nc2s1 | 100 |  |
| O=C(O)c1ccc2nc3cscc3c(=O)n2c1 | 41 |  |
| Cc1cc2nc3ccc(C(=O)O)cn3c(=O)c2s1 | 61 |  |
| O=C(O)c1ccc2nc3ccsc3c(=O)n2c1 | 28 |  |
| O=C(Nc1nn[nH]n1)c1ccc2nc3ccsc3c(=O)n2c1 | 100 |  |
